MIC data for three compounds are collected here from ChEMBL document CHEMBL1629487, “Synthesis and in vitro antimicrobial evaluation of novel fluoroquinolone derivatives” (2010).

One may read the MIC as the lowest concentration that inhibits growth of the organism. Read a low MIC as a more susceptible organism.

Converted amounts (≈) assume the structure as drawn.

One assay concerns Aeromonas hydrophila. The assay can be described thus: Antimicrobial activity against Aeromonas hydrophila ATCC 7966 after 18 to 24 hrs by microbroth dilution method. The format is functional.
Conditions: not given
The method, boiled down: (§1)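 Bacteria were cultured in Mueller Hinton broth in 96-well microtiter plates, and the suspensions were added to MHB containing varying concentrations of test compound. Plates were incubated at 37 °C for 18–24 h, then read visually with a reading mirror and spectrophotometrically at 450 nm. MIC was taken as the lowest concentration giving complete suppression of visible growth.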
Background: Broth dilution looks for growth in wells or tubes with falling amounts of substance.
The compound `CCn1cc(C(=O)O)c(=O)c2cc(F)c(N3CCC(CO)CC3)c(F)c21` had an MIC of 1 µg/mL (≈ 2.73 µM).
In the case of `CCn1cc(C(=O)O)c(=O)c2cc(F)c(N3CCN(c4cccc(Cl)c4Cl)CC3)c(F)c21`, the MIC was 0.5 µg/mL (≈ 1.04 µM).
`CCn1cc(C(=O)O)c(=O)c2cc(F)c(N3CCC(Br)CC3)c(F)c21` displayed an MIC of 1.5 µg/mL (≈ 3.61 µM).

Another assay relates to Proteus mirabilis. In words: Antimicrobial activity against Proteus mirabilis ATCC 7002 after 18 to 24 hrs by microbroth dilution method. The class given is functional.
Conditions: not given
The method, boiled down:
as §1
In turn, `CCn1cc(C(=O)O)c(=O)c2cc(F)c(N3CCC(CO)CC3)c(F)c21` gave an MIC of 1.25 µg/mL (≈ 3.41 µM).
Compound `CCn1cc(C(=O)O)c(=O)c2cc(F)c(N3CCN(c4cccc(Cl)c4Cl)CC3)c(F)c21` returned an MIC of 5 µg/mL (≈ 10.4 µM).
`CCn1cc(C(=O)O)c(=O)c2cc(F)c(N3CCC(Br)CC3)c(F)c21`: the minimum inhibitory concentration (MIC) stood at 5 µg/mL (≈ 12 µM).

Another assay has as its system Streptococcus sanguinis. In words: Antimicrobial activity against Streptococcus sanguinis ATCC 10556 after 18 to 24 hrs by microbroth dilution method. The class given is functional.
Conditions: not given
The method, boiled down:
as §1
`CCn1cc(C(=O)O)c(=O)c2cc(F)c(N3CCC(CO)CC3)c(F)c21` returned a minimum inhibitory concentration (MIC) of 2 µg/mL (≈ 5.46 µM).

The test system of another assay is Pseudomonas aeruginosa. In words: Antimicrobial activity against Pseudomonas aeruginosa ATCC 10145 after 18 to 24 hrs by microbroth dilution method. The class given is functional.
Conditions: not given
The essentials:
as §1
Compound `CCn1cc(C(=O)O)c(=O)c2cc(F)c(N3CCC(CO)CC3)c(F)c21` yielded an MIC of 1.5 µg/mL (≈ 4.09 µM).

The next assay deals with Candida albicans. In words: Antimicrobial activity against Candida albicans ATCC 90028 after 18 to 24 hrs by microbroth dilution method. The format is functional.
Conditions: not given
The method, boiled down:
(§2)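 Fungal isolates were cultivated in Sabouraud's broth in 96-well microtiter plates, and the suspensions were added to SDB containing varying concentrations of test compound. Plates were incubated at 37 °C for 18–24 h, then read visually with a reading mirror and spectrophotometrically at 450 nm. MIC was taken as the lowest concentration completely suppressing visible growth.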
`CCn1cc(C(=O)O)c(=O)c2cc(F)c(N3CCC(CO)CC3)c(F)c21` returned an MIC of 183 µg/mL (≈ 500 µM).
Same read-out and setting: to `CCn1cc(C(=O)O)c(=O)c2cc(F)c(N3CCN(c4cccc(Cl)c4Cl)CC3)c(F)c21` belongs 108 µg/mL (≈ 224 µM).
Same read-out and setting: to `CCn1cc(C(=O)O)c(=O)c2cc(F)c(N3CCC(Br)CC3)c(F)c21` belongs 415 µg/mL (≈ 999 µM).

For a further assay, the system named is Staphylococcus aureus. The assay can be described thus: Antimicrobial activity against Staphylococcus aureus ATCC 11632 after 18 to 24 hrs by microbroth dilution method. The format is functional.
Conditions: not given
The method, boiled down: as §1
`CCn1cc(C(=O)O)c(=O)c2cc(F)c(N3CCC(CO)CC3)c(F)c21` came in with an MIC of 1.25 µg/mL (≈ 3.41 µM).
For the compound `CCn1cc(C(=O)O)c(=O)c2cc(F)c(N3CCN(c4cccc(Cl)c4Cl)CC3)c(F)c21`, the MIC turned out to be 1 µg/mL (≈ 2.07 µM).
On the same count and under the same terms, in the case of `CCn1cc(C(=O)O)c(=O)c2cc(F)c(N3CCC(Br)CC3)c(F)c21` it was 5 µg/mL (≈ 12 µM).

A further assay deals with Vibrio parahaemolyticus. The assay can be described thus: Antimicrobial activity against Vibrio parahaemolyticus ATCC 17802 after 18 to 24 hrs by microbroth dilution method.
Conditions: not given
The class given is functional. The essentials:
as §1
Regarding `CCn1cc(C(=O)O)c(=O)c2cc(F)c(N3CCC(CO)CC3)c(F)c21`, the MIC was found to be 1.25 µg/mL (≈ 3.41 µM).
On the same count and under the same terms, in the case of `CCn1cc(C(=O)O)c(=O)c2cc(F)c(N3CCN(c4cccc(Cl)c4Cl)CC3)c(F)c21` it was 1.25 µg/mL (≈ 2.59 µM).
Still for that read-out and setting: in the case of `CCn1cc(C(=O)O)c(=O)c2cc(F)c(N3CCC(Br)CC3)c(F)c21` it was 5 µg/mL (≈ 12 µM).

In a further assay the test system is Vibrio alginolyticus. In words: Antimicrobial activity against Vibrio alginolyticus ATCC 17749 after 18 to 24 hrs by microbroth dilution method. The format is functional.
Conditions: not given
The essentials: as §1
Turning to `CCn1cc(C(=O)O)c(=O)c2cc(F)c(N3CCC(CO)CC3)c(F)c21`, the MIC stood at 1 µg/mL (≈ 2.73 µM).
For the compound `CCn1cc(C(=O)O)c(=O)c2cc(F)c(N3CCN(c4cccc(Cl)c4Cl)CC3)c(F)c21`, it took 1 µg/mL (≈ 2.07 µM) to inhibit growth (MIC).

The subject of another assay is Bacillus subtilis. The assay can be described thus: Antimicrobial activity against Bacillus subtilis ATCC 11774 after 18 to 24 hrs by microbroth dilution method. The class given is functional.
Conditions: not given
The essentials:
as §1
Regarding `CCn1cc(C(=O)O)c(=O)c2cc(F)c(N3CCC(CO)CC3)c(F)c21`, inhibition of growth (MIC) required 1 µg/mL (≈ 2.73 µM).
On the same count and under the same terms, to `CCn1cc(C(=O)O)c(=O)c2cc(F)c(N3CCN(c4cccc(Cl)c4Cl)CC3)c(F)c21` belongs 5 µg/mL (≈ 10.4 µM).
Compound `CCn1cc(C(=O)O)c(=O)c2cc(F)c(N3CCC(Br)CC3)c(F)c21` registered a minimum inhibitory concentration (MIC) of 2.5 µg/mL (≈ 6.02 µM).

A further assay concerns Streptococcus salivarius. In words: Antimicrobial activity against Streptococcus salivarius ATCC 13419 after 18 to 24 hrs by microbroth dilution method.
Conditions: not given
The format is functional. The essentials: as §1
As to `CCn1cc(C(=O)O)c(=O)c2cc(F)c(N3CCC(CO)CC3)c(F)c21`, the minimal inhibitory concentration (MIC) is 1.25 µg/mL (≈ 3.41 µM).
Same read-out and setting: in the case of `CCn1cc(C(=O)O)c(=O)c2cc(F)c(N3CCN(c4cccc(Cl)c4Cl)CC3)c(F)c21` it was 2.5 µg/mL (≈ 5.18 µM); in that of `CCn1cc(C(=O)O)c(=O)c2cc(F)c(N3CCC(Br)CC3)c(F)c21`, 2.5 µg/mL (≈ 6.02 µM).

The subject of another assay is Proteus vulgaris. The assay can be described thus: Antimicrobial activity against Proteus vulgaris ATCC 49132 after 18 to 24 hrs by microbroth dilution method.
Conditions: not given
The class given is functional. The method, boiled down:
as §1
For `CCn1cc(C(=O)O)c(=O)c2cc(F)c(N3CCC(CO)CC3)c(F)c21`, inhibition of growth (MIC) required 1.25 µg/mL (≈ 3.41 µM).
The same measure, in the same setting: in the case of `CCn1cc(C(=O)O)c(=O)c2cc(F)c(N3CCN(c4cccc(Cl)c4Cl)CC3)c(F)c21` it was 2.5 µg/mL (≈ 5.18 µM); in that of `CCn1cc(C(=O)O)c(=O)c2cc(F)c(N3CCC(Br)CC3)c(F)c21`, 2.5 µg/mL (≈ 6.02 µM).

The subject of the next assay is Streptococcus mitis. In words: Antimicrobial activity against Streptococcus mitis ATCC 6249 after 18 to 24 hrs by microbroth dilution method. The format is functional.
Conditions: not given
The method, boiled down: as §1
`CCn1cc(C(=O)O)c(=O)c2cc(F)c(N3CCC(CO)CC3)c(F)c21` yielded an MIC of 2.5 µg/mL (≈ 6.82 µM).
On the same count and under the same terms, to `CCn1cc(C(=O)O)c(=O)c2cc(F)c(N3CCN(c4cccc(Cl)c4Cl)CC3)c(F)c21` belongs 5 µg/mL (≈ 10.4 µM); to `CCn1cc(C(=O)O)c(=O)c2cc(F)c(N3CCC(Br)CC3)c(F)c21`, 1 µg/mL (≈ 2.41 µM).

For a further assay, the system named is Salmonella paratyphi. The assay can be described thus: Antimicrobial activity against Salmonella paratyphi A ATCC 9150 after 18 to 24 hrs by microbroth dilution method. The class given is functional, Salmonella enterica subsp. enterica serovar Paratyphi A. As to conditions: Salmonella enterica. The essentials: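 Broth microdilution in 96-well plates; bacteria grown in Mueller Hinton broth with varying concentrations of test compound, incubated at 37 °C for 18–24 h. Plates read visually with a reading mirror and spectrophotometrically at 450 nm. MIC taken as lowest concentration giving complete suppression of visible growth.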
Turning to `CCn1cc(C(=O)O)c(=O)c2cc(F)c(N3CCC(CO)CC3)c(F)c21`, the MIC is 5 µg/mL (≈ 13.6 µM).
Same read-out and setting: to `CCn1cc(C(=O)O)c(=O)c2cc(F)c(N3CCN(c4cccc(Cl)c4Cl)CC3)c(F)c21` belongs 5 µg/mL (≈ 10.4 µM).

For a further assay, the system named is Cryptococcus neoformans. In words: Antimicrobial activity against Cryptococcus neoformans ATCC 14116 after 18 to 24 hrs by microbroth dilution method. The class given is functional.
Conditions: not given
The essentials:
as §2
Take `CCn1cc(C(=O)O)c(=O)c2cc(F)c(N3CCC(CO)CC3)c(F)c21`: the MIC turned out to be 4.19 µg/mL (≈ 11.4 µM).
Same read-out and setting: in the case of `CCn1cc(C(=O)O)c(=O)c2cc(F)c(N3CCN(c4cccc(Cl)c4Cl)CC3)c(F)c21` it was 2.17 µg/mL (≈ 4.5 µM).
Same read-out and setting: in the case of `CCn1cc(C(=O)O)c(=O)c2cc(F)c(N3CCC(Br)CC3)c(F)c21` it was 1.03 µg/mL (≈ 2.48 µM).

Another assay deals with Klebsiella pneumoniae. In words: Antimicrobial activity against Klebsiella pneumoniae ATCC 10031 after 18 to 24 hrs by microbroth dilution method. The class given is functional.
Conditions: not given
The method, boiled down: as §1
`CCn1cc(C(=O)O)c(=O)c2cc(F)c(N3CCC(CO)CC3)c(F)c21` returned an MIC of 2.5 µg/mL (≈ 6.82 µM).
For the compound `CCn1cc(C(=O)O)c(=O)c2cc(F)c(N3CCN(c4cccc(Cl)c4Cl)CC3)c(F)c21`, the minimum inhibitory concentration (MIC) worked out at 1.25 µg/mL (≈ 2.59 µM).
Same read-out and setting: to `CCn1cc(C(=O)O)c(=O)c2cc(F)c(N3CCC(Br)CC3)c(F)c21` belongs 5 µg/mL (≈ 12 µM).

In the next assay the test system is Shigella boydii. In words: Antimicrobial activity against Shigella boydii ATCC 9207 after 18 to 24 hrs by microbroth dilution method. The format is functional.
Conditions: not given
The essentials:
as §1
Compound `CCn1cc(C(=O)O)c(=O)c2cc(F)c(N3CCC(CO)CC3)c(F)c21` showed an MIC of 0.5 µg/mL (≈ 1.36 µM).
The same measure, in the same setting: to `CCn1cc(C(=O)O)c(=O)c2cc(F)c(N3CCN(c4cccc(Cl)c4Cl)CC3)c(F)c21` belongs 1 µg/mL (≈ 2.07 µM); to `CCn1cc(C(=O)O)c(=O)c2cc(F)c(N3CCC(Br)CC3)c(F)c21`, 1 µg/mL (≈ 2.41 µM).
